# TAAR1 ag: agonists of human TAAR1; CHO RD-HGA16 TAAR1, Fluo-8 calcium fluorescence; vehicle wells 0%, saturating PEA agonist 100%; Q96RJ0; activation, % at 3 µM; 360,000 compounds, 0.99% hits;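 active = activation above the mean activation of all test compounds in the run plus 3 SD, cut at about 38% in these data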
#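 test system = CHO RD-HGA16 cells carrying human TAAR1 plus Gα16 | schedule = 17-24 h seeding, 75 min 37 °C dye, 30 min RT | compound dosing = 3 µM single concentration | control set = DMSO and PEA EC100 | replicates = n 1 | signal = Fluo-8 fluorescence, 5 s baseline then 140 s kinetic read | measure = percent activation vs PEA EC100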
# OX1R antag-1: blocks the human orexin 1 receptor; O43613; OX1R-expressing cells, FRET antagonist read-out; inhibition, % at 6.6 µM; 330,000 compounds, 1.8% hits; AID 485270; in the data active = inhibition mostly above about 38%, no sharp cut-off; inactive = mostly below about 40%;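 note: 0% = agonist challenge alone and 100% = reference antagonist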
# Target sequence (O43613 whole entry, looked up): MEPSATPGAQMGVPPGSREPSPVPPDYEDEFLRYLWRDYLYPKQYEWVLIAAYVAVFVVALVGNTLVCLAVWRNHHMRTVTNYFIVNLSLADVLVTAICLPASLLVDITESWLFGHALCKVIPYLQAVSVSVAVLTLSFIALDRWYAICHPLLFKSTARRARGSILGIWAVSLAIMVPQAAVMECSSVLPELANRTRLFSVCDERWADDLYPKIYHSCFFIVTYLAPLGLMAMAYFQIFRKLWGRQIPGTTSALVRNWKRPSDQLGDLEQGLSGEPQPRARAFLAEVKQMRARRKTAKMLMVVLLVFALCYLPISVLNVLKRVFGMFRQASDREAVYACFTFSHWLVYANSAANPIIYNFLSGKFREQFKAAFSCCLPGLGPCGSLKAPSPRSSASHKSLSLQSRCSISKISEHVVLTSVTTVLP
# TAAR1 antag: human TAAR1 antagonism; 360,000 compounds, 1.5% hits; inhibition, % at 3 µM; Q96RJ0; CHO RD-HGA16 TAAR1, Fluo-8 calcium fluorescence, antagonist; AID 624466;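 active = inhibition above a per-plate cutoff, the mean inhibition of test compounds on that plate plus 3 SD, cut at about 49% in these data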;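 note: 0% = DMSO plus EC80 beta-PEA response and 100% = DMSO alone without agonist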
#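 System: RD-HGA16 CHO cells with stable hTAAR1 and Gα16 | Probe or stimulus: EC80 β-phenethylamine stimulus | Dosing: 3 µM, single point | Times: Dye loading 75 min at 37 °C, then 30 min room temperature | Measured by: Fluo-8 calcium-sensitive fluorescence | Read-out basis: % inhibition of agonist calcium response | Replicates: n of 1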
# GPR7 antag: antagonists of human GPR7 (neuropeptides B/W receptor 1). P48145. inhibition, % at 4.4 µM. GPR7-expressing cells, fluorescence antagonist assay. 290,000 compounds, 1.1% hits; in the data active = inhibition above about 16%, passing the limit was not always enough;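 note: cells stimulated with the agonist NPW; 0% = agonist with vehicle and 100% = vehicle without agonist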
# OX1R antag-2: antagonists of human orexin 1 receptor; O43613; 330,000 compounds, 0.43% hits; CHO/OX1R cells, Fluo-8 calcium fluorescence, orexin A; inhibition, % at 5 µM;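 active = inhibition above its plate's threshold, mean inhibition of all tested compounds on the plate plus 3 SD, cut at about 37% in these data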;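 note: 0% = orexin A challenge wells and 100% = SB-334867-A antagonist wells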
# CHO parental Ca: signal in parental CHO cells, OX1R antagonist counter-screen; parental CHO-K1, ATP-induced calcium, Fluo-8 fluorescence; inhibition, % at 5.6 µM; 330,000 compounds, 0.63% hits;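 active = inhibition above that plate's mean sample inhibition plus 3 SD, cut at about 26% in these data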;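 note: 0% = ATP-challenged DMSO wells and 100% = DMSO wells without ATP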
#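 Material: Parental CHO cells | Reagent: ATP | Compound dosing: Single nominal dose of 5.6 µM per compound | Detection: Intracellular calcium via Fluo-8 no-wash fluorescent dye | Read-out: % inhibition of ATP-induced calcium mobilization | Benchmarks: Low control ATP plus DMSO, high control DMSO only | Replicates: Singlicate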
# Numbers without * were called inactive; x = no result given. The list is not random: actives were taken first. Their share in the collection is about 4.6%.
SMILES,TAAR1 ag,OX1R antag-1,TAAR1 antag,GPR7 antag,OX1R antag-2,CHO parental Ca
CCOc1ccc(-c2ccc(/C=C3/C(=N)N4C=CSC4=NC3=O)o2)c([N+](=O)[O-])c1,5.4,8.4,5.0,-10.0,-6.2,-11.2
CC1=C/C(=N\OS(=O)(=O)c2ccccc2)C(C(C)C)=CC1=O,x,37.3,x,43.8*,51.1*,45.2
Cc1cc(-c2cc(NC=O)c3ncc(-c4cccc(C(=O)NCCN(C)C)c4)n3c2)cc(C)c1O,0.5,x,-5.8,x,x,x
CCn1nc(C)cc1C(=O)N1CCc2c([nH]c3ccccc23)C1c1cc(F)ccc1F (stereo unspecified),4.2,17.1,28.9,19.3*,-21.4,-21.6
O=C1N=c2ccccc2=C1c1sc(=S)n(CC2CCCO2)c1O (stereo unspecified),1.8,11.4,-12.2,-3.3,-24.0,-10.2
O=C1/C(=C/c2ccc(O)c(O)c2)SC(=S)N1Nc1ccccc1,x,x,x,-3.7,x,x
COC(=O)C1=C(C)N(CC(C)C)C(=S)NC1c1cccc(OC)c1 (stereo unspecified),-0.9,x,21.7,x,x,x
COc1ccc([C@H]2CC(=O)C=C(c3ccc(F)cc3OCc3ccccc3)C2)cc1,17.2,-1.1,52.1*,x,28.7,-0.5
O=C(N[C@H](C(=O)N1CCC[C@H]1C(=O)NCc1ccccc1)C1CCCCC1)c1ccc(Cl)cc1Cl,-1.8,x,-10.7,x,x,x
C/C(=N\NC(=O)c1cc2ccccc2cc1O)c1ccccn1,4.8,3.9,-1.9,-5.8,0.9,17.0
COC(=O)C1=C(C)N(C)C(=NCc2ccccc2)NC1c1ccccc1 (stereo unspecified),0.0,x,-2.7,x,x,x
Nc1nc(Nc2ccccc2)nc(NCc2ccco2)c1[N+](=O)[O-],19.9,25.8,21.3,-24.5,-43.0,-22.3
O=C(CNC(=O)c1ccccc1Cl)NCCc1cccs1,39.9*,8.2,-5.0,x,-28.7,-3.4
COc1ccccc1CCNC(=O)c1ccoc1C,39.9*,8.8,16.0,12.2,-24.8,-14.2
Nc1ccc(S(=O)(=O)NCC(=O)OC2CCOC2=O)cc1[N+](=O)[O-] (stereo unspecified),5.3,14.2,8.2,x,-8.4,-5.0
CN(C)c1ccc(NC(=O)Nc2csc3ccccc23)cc1,7.5,56.8*,-14.4,0.0,28.6,-15.0
Cc1ccc(NC(=S)NCC(C)CSc2ccc(Cl)cc2)cc1 (stereo unspecified),1.2,24.4,-0.1,-11.7,-7.6,7.7
CCc1nn(C(C)C(=O)N2CCN(c3ccc(OC)cc3)CC2)c(=O)c2cc3occc3n12 (stereo unspecified),-1.0,10.6,-13.2,-5.3,-12.7,-15.8
COc1ccccc1CCNC(=O)c1cc(-c2ccccn2)nc2ccccc12,8.2,x,52.0*,x,x,x
CCCCCn1c(CNC(=O)c2cccs2)nc2ccccc21,0.2,55.8*,-0.4,-14.4,7.3,22.2
Cc1nc2ccc(C(=O)N3c4ccccc4N=C(c4ccc(C(F)(F)F)cc4)C3C(=O)NC(C)(C)C)cc2[nH]1 (stereo unspecified),-1.9,x,-15.9,x,x,x
Fc1ccc2[nH]c3c(N4CCc5ccccc5C4)ncnc3c2c1,6.0,56.4*,42.4,10.8,11.0,65.0*
COc1ccc(S(=O)(=O)N(C)C[C@@H]2OCc3cn(nn3)CCCC(=O)N([C@H](C)CO)C[C@H]2C)cc1,0.3,x,2.7,x,x,x
CC(=O)Nc1ccc(S(=O)(=O)N(C)CC(=O)OCCOc2cccc(C)c2)cc1,4.0,14.4,-8.6,-2.5,-5.9,5.4
O=C(/C=C/c1ccco1)Nc1ccc2nn(-c3ccccc3)nc2c1,0.0,76.8*,-2.0,2.6,17.9,5.7
SMILES,TAAR1 ag,OX1R antag-1,TAAR1 antag,GPR7 antag,OX1R antag-2,CHO parental Ca
NC(=O)N=Nc1c2[nH]c3ccccc3nc-2c2ccccc12,23.4,70.8*,43.8,-19.4,-4.2,-11.0
Cc1ccccc1Nc1nc(N)nc(CSc2nc3ccccc3s2)n1,0.9,66.6*,-0.6,-9.5,1.9,-33.9
CCOC(=O)C1CCN(C(=O)c2cc3cc4ccc(OC)cc4nc3o2)CC1,1.2,12.8,4.0,0.5,-17.7,-21.9
CCCCCn1cc(CCC(=O)Nc2ccc(Oc3cccnc3)cc2)c2ccccc21,-1.4,x,3.0,x,x,x
COc1ccccc1CNc1nc2cc(-c3ccsc3)sc2c(=O)n1C,2.6,x,29.5,x,x,x
Cc1cccc(N(C)c2cc(-c3ccc(F)cc3)nc3ccnn23)c1,-1.7,x,-20.4,x,x,x
CCCC1=NN(C(=O)C(=O)Nc2ccc(Br)cc2)C(O)(C(F)(F)F)C1 (stereo unspecified),7.7,50.2*,10.4,-8.8,-11.6,-2.5
COc1cc(CNC2CCCC2)cc(Cl)c1OCc1ccccc1F,39.0*,15.4,26.8,8.6,6.4,20.9
CC(=O)Nc1ccc2ccccc2c1,x,17.2,x,7.4,6.5,-3.5
COc1ccccc1N1CCN(C(=O)c2cn(Cc3ccccc3)nc2-c2cccnc2)CC1,46.8*,-3.4,19.2,x,-31.4,-32.3
COc1cccc(/C=N/NC(=O)Cn2nc(C)c([N+](=O)[O-])c2C)c1O,0.9,18.0,-16.7,1.6,-24.8,-6.1
Cc1[nH]c2ccccc2c1CC(=O)Nc1ccc(Nc2ccccc2)cc1,6.3,x,40.9,x,x,x
O=C(NCCSc1c(-c2ccccc2)[nH]c2ccccc12)c1cc2ccccc2oc1=O,0.6,56.0*,22.1,-7.1,-5.8,-10.7
CCc1noc(C)c1C(=O)NCCN1C(=O)S/C(=C\c2ccc(OC)cc2)C1=O,3.1,58.1*,8.4,x,-3.3,23.0
C[C@]12CC[C@H](O)C[C@@H]1CC[C@@H]1[C@@H]2CC[C@@]2(C)[C@H]1CCC(=O)[C@]21CCCO1,8.4,14.7,-19.8,x,-22.4,-15.8
O=C(NCCc1ccccc1)c1cccc2c(-c3cccnc3)coc12,2.5,x,5.4,x,x,x
NC(=O)c1cccc(Nc2nc(C(N)COCc3ccccc3)cs2)n1 (stereo unspecified),3.6,x,-33.3,x,x,x
CCOC(=O)c1sc(NC(=O)c2cc(-c3ccc(C)cc3)nc3ccccc23)c(C#N)c1C,9.6,5.6,5.5,-12.2,-16.8,-5.6
S=C(SCc1c(Cl)cccc1Cl)N1CCSCC1,0.0,x,-21.6,x,x,x
Cc1cccn2c(=O)c3cc(C(=O)NCC4CCCO4)c(=N)n(C4CCCCC4)c3nc12 (stereo unspecified),-1.4,43.9*,-12.3,-1.2,-21.5,-23.8
O=C(O)c1ccc(-c2ccc(-c3ccccc3)cc2)s1,x,2.8,x,9.2,18.9,10.2
